Bioassay records as filed in PubChem.
Compounds with a hit are over-represented: about 2.8% of the library has one in this group of screens.
E-sel inducer = E-selectin induction in HUVECs, primary screen, imaging, HUVEC, immunofluorescence imaging, single point | P16581 | normalized: neutral wells 0, TNF-alpha wells 100 | activation, % at 7.58 µM | 0.37% of 260,000 active;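 active = mean E-selectin-positive cell signal at least 10% of the positive control, reached in at least 60% of replicates, without over 20% cell loss; inconclusive = no rule given, readout overlaps actives, possibly toxicity-flagged; inactive = the rest, including those meeting only one limit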
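Test system: HUVEC | Signal: Immunofluorescence imaging | Read-out: Percent E-selectin-positive cells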
DENV2 CPE rescue = inhibitors of DENV2 cytopathic effect, primary screen, cell-based, plate reader, single concentration; 1.7% of 350,000 active; DENV2-infected cells, cytopathic effect rescue; AID 651640, 2012; CPE inhibition, % at 9.99 µM; in the data active = CPE inhibition above about 20%, passing the limit was not always enough; inconclusive = no clear call, values can overlap the other calls; tested in BHK-21 cells;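 also: 0% = median of neutral control wells and 100% = median of positive control wells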
SIRT5 block = SIRT5 desuccinylase inhibitors, primary screen, biochemical, fluorescence imaging, single point, set 5; 1.1% of 330,000 active; inhibition, % at 15 µM; NAD-dependent protein deacylase sirtuin-5, mitochondrial (Homo sapiens), Q9NXA8; AID 652115, 2013; Purified SirT5, succinyl-peptide AMC, trypsin-coupled fluorescence; in the data active = inhibition above about 15%; inconclusive = no clear call, values can overlap the other calls
Target sequence (Q9NXA8 whole entry, looked up): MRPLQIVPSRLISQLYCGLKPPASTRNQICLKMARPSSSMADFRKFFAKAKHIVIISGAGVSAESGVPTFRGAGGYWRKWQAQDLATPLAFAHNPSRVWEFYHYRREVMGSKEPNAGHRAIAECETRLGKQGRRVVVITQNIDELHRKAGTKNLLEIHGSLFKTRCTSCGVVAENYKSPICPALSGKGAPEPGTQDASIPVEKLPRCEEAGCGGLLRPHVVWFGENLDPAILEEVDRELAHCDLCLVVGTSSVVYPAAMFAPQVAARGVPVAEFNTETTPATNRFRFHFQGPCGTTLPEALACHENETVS
* marks the source's active call; other numbers are inactive results; ? = inconclusive; nt = no result shown.

SMILES	E-sel inducer	DENV2 CPE rescue	SIRT5 block
CO[C@@H]1CN(C)C(=O)c2ccc(NC(=O)Nc3cc(F)ccc3F)cc2OC[C@@H](C)N(C(=O)c2cnccn2)C[C@H]1C	0	-5	1
O=C(c1ccc(F)cc1)N1CCCCN2[C@H](CO)[C@H](c3ccc(-c4ccc(F)cc4)cc3)[C@H]2C1	nt	-1	0
O=C(CCN1C(=O)S/C(=C/c2ccccc2)C1=O)Nc1ccc(C(=O)O)c(O)c1	nt	5	4
C[C@@H]1CN([C@H](C)CO)C(=O)c2cccc(NS(=O)(=O)c3ccc(F)cc3)c2O[C@H]1CN(C)S(=O)(=O)c1cccs1	-3	-2	1
O=C(O)C1CSC(c2coc3ccccc3c2=O)N1 (stereo unspecified)	3	-6	-1
Cc1ccc(S(=O)(=O)Nc2ccc3c(c2)CC(=O)N([C@H](C)CO)C[C@H](C)[C@H](CN(C)Cc2ccc(-c4ccccc4)cc2)O3)cc1	0	-6	3
O=[N+]([O-])c1ccc(OCCCCN2CCCCC2)cc1	0	nt	nt
COCC(=O)Nc1ccc2c(c1)C(=O)N(C)[C@H]1CC[C@@H](CC(=O)NCc3ccccc3F)O[C@@H]1CO2	0	0	-3
COc1ccc(CN(C)C[C@@H]2Oc3ccc(NC(=O)Nc4ccc(F)cc4)cc3CC(=O)N([C@@H](C)CO)C[C@@H]2C)cc1	62*	3	2
O=C(CC1CC1)N1CC(=O)N2[C@H](CO)[C@@H](c3ccc(/C=C/c4ccccc4)cc3)[C@H]2C1	0	-6	1
O=[N+]([O-])c1ccc(CNc2ccc(Cl)cc2)s1	0	1	1
Cc1noc(C)c1S(=O)(=O)N(C)C[C@@H]1OCCCC[C@H](C)Oc2ccc(NC(=O)NC(C)C)cc2C(=O)N([C@@H](C)CO)C[C@H]1C	nt	-11	-2
Cc1nc(S/C(=C/c2ccc(-c3ccc(C(=O)O)cc3)o2)C(=O)O)n[nH]1	6	-1	37*
COCC(=O)N1[C@H](CO)[C@H](c2ccccc2)C12CN(C(=O)Nc1ccccc1F)C2	0	36*	0
Cc1ccc(S(=O)(=O)N(C)C[C@@H]2Oc3ccc(NC(=O)Nc4ccc(F)cc4)cc3CC(=O)N([C@H](C)CO)C[C@@H]2C)cc1	3	2	0
O=C(C[C@H]1C[C@@H]2c3cc(NC(=O)CC4CC4)ccc3O[C@@H]2[C@H](CO)O1)NCc1ccc2c(c1)OCO2	0	0	6
COc1ccc2c3c([nH]c2c1)[C@@H](CO)N(Cc1ccccc1)CC31CN(S(=O)(=O)c2ccc(C)cc2)C1	0	20*	0
Cc1ccc(S(=O)(=O)N[C@H]2CC[C@@H](CCn3cc(-c4cccc(F)c4)nn3)O[C@@H]2CO)cc1	0	?	8
C[C@@H]1CCCCO[C@@H](CN(C)Cc2ccc(C(=O)Nc3ccccc3N)cc2)[C@@H](C)CN([C@H](C)CO)C(=O)c2cc(NC(=O)Cc3ccccc3)ccc2O1	0	-6	nt
CC(C)C(NS(=O)(=O)c1ccc2c(c1)C(C)(C)C(=O)N2C)C(=O)NCc1ccccc1Cl (stereo unspecified)	0	80*	-3
COc1ccc(-c2nc(-c3cccc(C)c3)no2)cc1OC	nt	-5	17*
COc1ccc(NC(=O)N(C)C[C@@H]2Oc3ccc(NS(=O)(=O)c4cn(C)cn4)cc3CC(=O)N([C@H](C)CO)C[C@@H]2C)cc1	-3	77*	3
Nc1[nH]c(N=NC(=O)c2ccc(F)cc2)c2ccccc12	0	2	0
COc1ccc(-c2ccccc2[C@H]2[C@@H](C#N)N(C(=O)NC3CCCC3)[C@H]2CO)cc1	0	?	5
C[C@@H]1CN([C@H](C)CO)C(=O)c2cc(NC(=O)NC3CCCCC3)ccc2O[C@@H](C)CCCCO[C@@H]1CN(C)S(=O)(=O)c1cn(C)cn1	0	?	-1
SMILES	E-sel inducer	DENV2 CPE rescue	SIRT5 block
O=S(=O)(c1cccs1)N1CCCCN2[C@@H](CO)[C@H](c3ccc(Br)cc3)[C@@H]2C1	0	33*	-1
CCCNC(=O)[C@H]1[C@H](CO)[C@H]2Cn3c(ccc(-c4ccccc4F)c3=O)[C@@H]1N2CC1CC1	0	-3	-2
O=C(C1CCOCC1)N1CC(=O)N2[C@@H](CO)[C@H](c3ccc(C#CC4CCCC4)cc3)[C@@H]2C1	0	52*	2
O=C(C[C@@H]1C=C[C@@H](NC(=O)Nc2cc(F)ccc2F)[C@H](CO)O1)NCc1ccncn1	0	9	-4
O=C(C[C@H]1C[C@@H]2c3cc(NC(=O)c4cccnc4)ccc3O[C@@H]2[C@H](CO)O1)NCc1cccc(F)c1	0	-7	0
O=C(Nc1ccc(Cl)cc1)N[C@H]1CC[C@@H](CCn2cc(Cc3ccccc3)nn2)O[C@H]1CO	-2	46*	5
COc1cccc(CN2C[C@@H]3N[C@H](C2)C3c2ccc(-c3ccccc3OC)cc2)c1 (stereo partly specified)	0	17	4
COc1ccc(OC(=O)Cc2cccc3ccccc23)cc1	0	-6	15*
